Assay outcomes deposited in PubChem BioAssay by several laboratories.
A selection: hits, their analogues and other compounds. The true share with any hit is near 1.9%.
Hsp70 act: Hsp70 transcriptional activation, primary screen; HeLa Hsp70 promoter luciferase reporter, luminescence; scaled: vehicle 0, proteasome-inhibitor control 100%; activation, % at 10 µM; actives 0.04% (n = 200,000);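 active = activation above the mean across all tested compounds plus 3 SD, cutoff set per campaign, cut at about 5.5% in these data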
ABHD5-PLIN5 inh: blocks binding of human ABHD5 to perilipin-5 | Q00G26+Q8WTS1 | inhibition, % at 4 µM | Split G. princeps luciferase complementation, luminescence, 4 h | actives 0.78% (n = 360,000);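 active = inhibition above the mean inhibition across every tested compound plus 3 SD, cut at about 22% in these data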
TAG inh: triacylglycerol accumulation inhibition. inhibition, % at 12.5 µM. actives 0.66% (n = 230,000). H9c2 cells, Nile Red lipid (TAG) fluorescence; cells loaded with 200 µM oleic acid;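 active = pattern-corrected inhibition of lipid staining of at least 50% with the nuclear-stain viability signal not falling by more than 50%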
Rad51 HR inh: Rad51 (human) homologous recombination inhibition; inhibition, % at 10 µM; actives 0.085% (n = 200,000); hRad51 DNA strand exchange, fluorescence dequenching;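 active = inhibition above 40% at the single screening dose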
Target sequence (Q06609 whole entry, looked up): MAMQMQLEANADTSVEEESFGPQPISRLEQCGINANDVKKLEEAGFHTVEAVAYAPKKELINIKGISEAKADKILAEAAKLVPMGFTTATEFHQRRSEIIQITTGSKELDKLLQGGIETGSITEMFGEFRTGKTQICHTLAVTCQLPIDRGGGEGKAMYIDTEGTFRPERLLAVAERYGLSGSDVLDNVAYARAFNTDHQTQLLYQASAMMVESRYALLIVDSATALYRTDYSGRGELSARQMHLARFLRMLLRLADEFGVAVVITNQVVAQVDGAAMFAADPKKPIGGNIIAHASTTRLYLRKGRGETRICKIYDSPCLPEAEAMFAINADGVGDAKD
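Read-out basis: percent inhibition relative to plate controls and blanks / Assay system: human Rad51 nucleoprotein filaments preassembled on unlabelled ssDNA / Timing: filaments 15 min 37 °C, then compound 30 min / Control set: per-plate controls and blanks / Technique: fluorescence dequenching at 485/520 nm / Compound: 10 µM final, single point / Also added: Fluorescein- and BHQ1-tagged 47-mer duplex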
HIF activator: HIF pathway transcriptional activation | U2OS HRE-luciferase reporter, luminescence; normalized: DMSO 0%, desferrioxamine 100% | AID 1910 | activation, % at 7.5 µM (by protocol) | actives 0.32% (n = 300,000);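 active = mean activation of at least 10% of the iron chelator positive control signal, with at least half of replicates also reaching 10%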
GAA850 FXN act: increases GAA850 frataxin promoter reporter activity; HEK293 lucGAA850 FXN promoter luciferase reporter, 24 h; percent of 10 µM SAHA response; activation, % at 6 µM; actives 0.56% (n = 360,000); AID 540364;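 active = activation above the average of all compounds screened plus 3 SD, cutoff fixed separately per campaign, cut at about 7.5% in these data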
GAA30 FXN cntr: GAA30 FXN promoter activation counter-screen. shares compounds with GAA850 FXN act. HEK293 lucGAA30 FXN promoter luciferase, 24 h; DMSO = 0%, 5 µM ipriflavone = 100%. activation, % at 6 µM. actives 66% (n = 1,900);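 active = mean activation above the mean of solvent-only control wells plus 3 SD, cut at about 22% in these data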;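 also: counterscreen of GAA850 promoter hits where activity marks nonselective or luminescence artifacts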
GAA850 confirm: confirmation of GAA850 frataxin (FXN) promoter activators. HEK293 lucGAA850 FXN promoter luciferase reporter, 24 h; 100% = activation by SAHA. actives 86% (n = 1,900). shares compounds with GAA850 FXN act. AID 588351. activation, % at 6 µM;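 active = mean activation above a set limit taken from the primary screen, cut at about 8% in these data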
Hits are given with their value; - = inactive; . = no result shown; ! = repeats disagree.

SMILES	Hsp70 act	ABHD5-PLIN5 inh	TAG inh	Rad51 HR inh	HIF activator	GAA850 FXN act	GAA30 FXN cntr	GAA850 confirm
CCOc1ccccc1NC(=O)CCNC(=O)c1ccc(Cl)cc1	-	-	-	-	.	-	.	.
CC(=O)NC1=CC(=C[N+](=O)[O-])C=C1O	.	-	-	.	.	-	.	.
Cc1ccc(-c2nn3c(C)nnc3s2)cc1NC(=O)c1ccco1	-	-	-	.	-	14.2	25.8	-
O=c1[nH]c2cccc(Cl)c2c2ccccc12	.	-	-	.	.	-	.	.
COc1ccc(-c2ccc(=O)n(Cc3c(F)cccc3Cl)n2)cc1	.	-	.	.	-	8.0	43.4	21.8
O=C(Nc1ccc(Cl)cc1N1CCOCC1)C1CCCCC1	.	-	-	.	-	-	.	.
Cn1cc([N+](=O)[O-])c(C(=O)Nc2ccc(-c3nc4ccccc4o3)cc2)n1	.	-	-	-	-	8.8	93	31
CC1CCc2cc(F)ccc2N1C(=O)CSc1nnc2c(n1)[nH]c1ccccc12 (stereo unspecified)	-	-	-	-	-	-	.	.
COc1ccc(C(=O)NCCN(C)C)c2nc3ccccc3cc12	.	-	-	.	.	10	-	71
c1ccc2[nH]c(-c3ccnc4ccccc34)nc2c1	-	-	.	-	-	9.4!	65.3	19.0
Cc1nc(NC(=O)c2cc3c(s2)CCCCC3)sc1C(=O)N(C)C	-	-	.	-	-	-	.	.
COc1ccc(C=C(C(=O)c2ccccc2)c2ccccc2)cc1	.	-	.	.	.	.	.	.
COc1ccc(/C(C)=N/N=C(N)N)c(O)c1	.	-	-	-	.	-	.	.
CC(C)(C)C(=O)Cn1ncc(Cl)c(Cl)c1=O	-	-	.	-	-	9.0	-	-
Cc1cccc(C)c1Nc1nnc(SCc2nc3ccccc3s2)s1	-	-	.	-	-	8.6	121	43
CC1CC(C)CN(C(=O)c2cc3ccccc3o2)C1 (stereo unspecified)	.	-	-	.	-	-	.	.
CCO[C@@H]1OC(C(=O)O)=C[C@H](c2ccc(C(F)(F)F)cc2)[C@H]1CCCO	-	-	-	-	-	-	.	.
Cc1cc(C)n2cc(CSc3nc4ccccc4s3)nc2n1	-	-	.	-	-	7.7	98.5	29.7
CN(C(=S)NC1CCCCC1)C1(c2ccccc2Cl)CCCCC1=O (stereo unspecified)	-	-	-	-	-	8.8	-	9.2
COc1ccccc1N1CCN(C(=O)CSc2nnc(C)n2C2CC2)CC1	.	-	-	.	.	-	.	.
Fc1ccc(-n2cc(-c3ccccc3)c3c(=S)nc[nH]c32)cc1	.	-	.	.	-	8.5	-	14
COc1cccc(C(c2cccc(OC)c2)c2ccccc2C(=O)O)c1	.	-	-	.	.	-	.	.
CCNc1nc(CSc2ccccc2)nc2sc(C)c(C)c12	-	-	.	-	-	18	-	13
COCc1nc2oc3ccc(F)cc3c(=O)c2cc1C(=O)OC	.	-	.	.	-	-	.	.
Nc1c(C(=O)c2ccccc2)oc2ccc([N+](=O)[O-])cc12	.	-	-	-	-	8.3	99.5	35.2
SMILES	Hsp70 act	ABHD5-PLIN5 inh	TAG inh	Rad51 HR inh	HIF activator	GAA850 FXN act	GAA30 FXN cntr	GAA850 confirm
FC(F)(F)c1ccc(Cl)c(NC2=NCCCCC2)c1	.	-	.	.	-	-	.	.
O=C(Cn1nc(-c2ccc(N3CCOCC3)c([N+](=O)[O-])c2)c2ccccc2c1=O)N1CCCCC1	-	-	-	-	-	8.3	38	14
Oc1cc(NCc2cccnc2)ccc1-c1nc2ccccc2o1	-	-	-	-	-	11.4	80.9	44.2
COc1cc(CNc2ncnc3c2ncn3[C@H]2CN(Cc3cc(OC)c(OC)c(OC)c3)C[C@@H](CO)O2)cc(OC)c1OC	.	-	-	.	.	-	.	.
Cc1cc(OCc2cc(C(=O)N3CCCCCC3)no2)cc(C)c1Cl	.	-	-	.	-	-	.	.
CC[C@@]1(C(=O)OC)N[C@H](CN(C)C(=O)Nc2ccccc2)[C@@H]2C(=O)N(Cc3ccccc3)C(=O)[C@@H]21	.	-	-	.	.	12	-	-
COc1ccc(CCNC(=O)C2CCCN2S(=O)(=O)c2cccc3nsnc23)cc1OC (stereo unspecified)	.	-	.	.	-	-	.	.
COc1ccccc1Nc1nc(Cl)c(C=O)s1	-	-	-	-	-	11.5	52.7	46.8
COc1cccc(C=C(C#N)C(=O)c2ccccc2)c1	.	-	.	.	.	.	.	.
COc1ccc(N2Cc3ccccc3C2=O)cc1	.	-	-	.	-	-	.	.
O=C(NCC(=O)N(c1ccccc1F)C(C(=O)NC1CCCC1)c1ccncc1)c1ccco1 (stereo unspecified)	.	-	.	.	-	-	.	.
O=C(CSc1ncn[nH]1)Nc1c(F)cc(F)cc1Br	-	-	.	.	-	13.9	-	-
CC1=CC(=O)N(c2cccc3c(N4C(=O)C=C(C)C4=O)cccc23)C1=O	.	-	-	.	.	9.2	-	25.8
O=C(Nc1ccncc1)c1ccc(-c2ccccc2)cc1	-	-	-	-	-	-	.	.
c1ccc(-c2cc3nccc(-c4ccccn4)n3n2)cc1	-	-	.	-	-	8.0	106.0	28.7
C/C(=N\NC(=O)c1cc(C)oc1C)c1ccc2ccccc2c1	.	-	.	.	-	-	.	.
Cc1nnc(Cl)c2nn(-c3ccccc3F)c(C)c12	-	-	.	.	-	13.4	-	-
COC(=O)[C@]12C(=O)C(C)=C(O)[C@@]1(C)C(C)=CC1[C@@]34CC[C@@H](OC(C)=O)C(C)(C)C3C(C[C@]12C)OC4=O (stereo partly specified)	.	-	.	-	-	8.8	-	-
O=C(N(Cc1ccccc1)c1ccccn1)C12CC3CC(CC(C3)C1)C2	-	-	-	-	-	11	31	11
COc1cc2c(cc1OC)C(c1cc3ccccc3oc1=O)=NC(C)(C)C2	-	-	.	-	-	-	.	.
O=C(NCC1CCCO1)c1ccccc1NS(=O)(=O)c1ccc(Br)s1 (stereo unspecified)	.	-	-	.	.	-	.	.
CC1CCN(c2nnc(NC(=O)Cn3c(=O)oc4ccccc43)s2)CC1	-	-	-	-	-	15	-	-
Oc1ccc(Cl)cc1CNCc1ccc(C(F)(F)F)cc1	.	-	-	.	.	-	.	.
Cc1ccc(/C=C/C(=O)c2c(C)cc(C)[nH]c2=O)cc1	-	-	.	-	-	-	.	.
